Assay results taken from ChEMBL document CHEMBL1759961, “Alkyl piperidine and piperazine hydroxamic acids as HDAC inhibitors” (Bioorg Med Chem Lett, 2011).

Experiments:
[1] = molecular target: T1, Histone deacetylase (Homo sapiens) (UniProt Q13547+O15379+Q9UBN7+Q92769+Q9UQL6+Q8WUI4+Q9BY41+Q96DB2+P56524+Q9UKV0+Q969S8); settings: HeLa, at 0.1 µM
[2] = molecular target: T1, Histone deacetylase (Homo sapiens); settings: HeLa, at 1 µM
[3] = molecular target: T1, Histone deacetylase (Homo sapiens); assay: Inhibition of HDAC in human HeLa cells at 50 uM by fluorescent activity assay; format: cell-based
Procedure, shortened: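 HDAC activity was measured with a commercial fluorescent kit using Fluor de Lys substrate plus developer. Compounds were dissolved in DMSO and stored at -80 °C. Fluorophore release was read at excitation 335 nm and emission 460 nm. All experiments were run in triplicate.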

[4] = molecular target: T1, Histone deacetylase (Homo sapiens); settings: HeLa, at 10 µM
[5] = test system: HCT-116; assay: Antiproliferative activity against human HCT116 cells after 5 days by Alamar blue assay; format: functional, cell-based; settings: HCT-116, 120 h
[6] = molecular target: Histone deacetylase; assay: Inhibition of HDAC in human HeLa cells by fluorescent activity assay; format: cell-based

Row | SMILES | inhibition [1] [%] | inhibition [2] [%] | inhibition [3] [%] | inhibition [4] [%] | IC50 [5] [µM] | IC50 [6] [µM]
1 | O=C(CCCCC1CCN(C(=O)c2ccccc2)CC1)NO | 12 | 44 |  |  |  | 
2 | O=C(CN1CCN(S(=O)(=O)Cc2ccccc2)CC1)NO |  |  | 51 | 16 |  | 
3 | O=C(CC1CCN(C(=O)Cc2ccccc2)CC1)NO |  |  | 61 | 39 |  | 
4 | O=C(CCCCN1CCN(C(=O)c2ccccc2)CC1)NO | 3 | 9 |  |  |  | 
5 | O=C(CCN1CCN(S(=O)(=O)Cc2ccccc2)CC1)NO |  |  | 38 | 1 |  | 
6 | O=C(CCC1CCN(S(=O)(=O)Cc2ccccc2)CC1)NO | 8 | 33 |  |  |  | 
7 | O=C(NO)C1CCN(C(=O)c2ccccc2)CC1 |  |  | 16 | 0 |  | 
8 | O=C(CCCC1CCN(C(=O)Nc2ccccc2)CC1)NO | 53 | 81 |  | 86 | 0.7 | 0.1
9 | O=C(CCCC1CCN(C(=O)NCc2ccccc2)CC1)NO | 59 | 69 |  | 86 | 0.3 | 0.09
10 | O=C(CCCCCC1CCN(C(=O)NCc2ccccc2)CC1)NO | 20 | 62 |  |  |  | 
11 | O=C(NO)C1CCN(C(=O)Cc2ccccc2)CC1 |  |  | 65 | 33 |  | 
12 | O=C(CCN1CCN(C(=O)Cc2ccccc2)CC1)NO |  |  | 2 | 0 |  | 
13 | O=C(CC1CCN(S(=O)(=O)Cc2ccccc2)CC1)NO |  |  | 22 | 21 |  | 
14 | O=C(CCCCN1CCN(S(=O)(=O)Cc2ccccc2)CC1)NO | 4 | 9 |  |  |  | 
15 | O=C(NO)C1CCN(S(=O)(=O)Cc2ccccc2)CC1 |  |  | 33 | 1 |  | 
16 | O=C(CCCCC1CCN(C(=O)Nc2ccccc2)CC1)NO | 23 | 63 |  |  |  | 
17 | O=C(CCC1CCN(C(=O)c2ccccc2)CC1)NO | 11 | 30 |  |  |  | 
18 | O=C(CCCCCC1CCN(C(=O)Nc2ccccc2)CC1)NO | 16 | 54 |  |  |  | 
19 | O=C(CCCN1CCN(S(=O)(=O)c2ccccc2)CC1)NO |  |  | 50 | 30 |  | 
20 | O=C(CN1CCN(C(=O)Cc2ccccc2)CC1)NO |  |  | 19 | 6 |  | 

Row | SMILES | inhibition [1] [%] | inhibition [2] [%] | inhibition [3] [%] | inhibition [4] [%] | IC50 [5] [µM] | IC50 [6] [µM]
21 | O=C(CCCCN1CCN(C(=O)Cc2ccccc2)CC1)NO | 19 | 40 |  |  |  | 
22 | O=C(NO)C1CCN(S(=O)(=O)c2ccccc2)CC1 |  |  | 50 | 29 |  | 
23 | O=C(CN1CCN(S(=O)(=O)c2ccccc2)CC1)NO |  |  | 10 | 3 |  | 
24 | O=C(CCCC1CCN(S(=O)(=O)Cc2ccccc2)CC1)NO | 12 |  | 77 |  | 3.2 | 0.84
25 | O=C(CCN1CCN(S(=O)(=O)c2ccccc2)CC1)NO |  |  | 44 | 14 |  | 
26 | O=C(CCCC1CCN(C(=O)Cc2ccccc2)CC1)NO | 36 | 72 | 85 | 80 | 5.1 | 0.26
27 | O=C(CC1CCN(C(=O)c2ccccc2)CC1)NO |  |  | 41 | 7 |  | 
28 | O=C(CCCCC1CCN(S(=O)(=O)c2ccccc2)CC1)NO | 13 | 45 |  |  |  | 
29 | O=C(CCCN1CCN(C(=O)c2ccccc2)CC1)NO |  |  | 30 | 13 |  | 
30 | O=C(CCCC1CCN(C(=O)c2ccccc2)CC1)NO | 11 |  | 77 | 69 | 17.2 | 1.39
31 | O=C(CCC1CCN(C(=O)Cc2ccccc2)CC1)NO | 2 | 24 |  |  |  | 
32 | O=C(CCCN1CCN(S(=O)(=O)Cc2ccccc2)CC1)NO |  |  | 19 | < 10 |  | 
33 | O=C(CCCC1CCN(S(=O)(=O)c2ccccc2)CC1)NO |  |  |  |  | 2.7 | 0.54
34 | O=C(CC1CCN(S(=O)(=O)c2ccccc2)CC1)NO |  |  | 68 | 41 |  | 
35 | O=C(CCCCC1CCN(C(=O)Cc2ccccc2)CC1)NO | 11 | 54 |  |  |  | 
36 | O=C(CCC1CCN(S(=O)(=O)c2ccccc2)CC1)NO | 9 | 33 |  |  |  | 
37 | O=C(CCCCN1CCN(S(=O)(=O)c2ccccc2)CC1)NO | 9 | 12 |  |  |  | 
38 | O=C(CCCCC1CCN(C(=O)NCc2ccccc2)CC1)NO | 18 | 49 |  |  |  | 
39 | O=C(CCN1CCN(C(=O)c2ccccc2)CC1)NO | 3 | 3 |  |  |  | 
40 | O=C(CCCN1CCN(C(=O)Cc2ccccc2)CC1)NO |  |  | 52 | 28 |  | 
